Test results reported in ChEMBL document CHEMBL4014350, “Alkoxyurea-Based Histone Deacetylase Inhibitors Increase Cisplatin Potency in Chemoresistant Cancer Cell Lines” (J Med Chem, 2017).
Activity calls are given as the source filed them. The calls are words filed in the database; no cut-off is given here.

Key:
CAL-27 [1] = test: Potentiation of 1 uM cisplatin-induced cytotoxicity against human CAL27 cells assessed as decrease in cell viability by measuring combination index at 100 uM preincubated for 48 hrs followed by cisplatin treatment measured after 72 hrs by MTT assay; assay type: functional; details: in the assay text read “at 100 nM” for “at 100 uM”
Outline: (§1)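 Cal27 and cisplatin-resistant Cal27CisR cells were preincubated with the HDAC inhibitor for 48 h, then given cisplatin in combination. Viability was read by MTT after 72 h. The combination index was computed by the Chou–Talalay method: CI > 1 is antagonism, CI = 1 is additive, and CI < 0.9 is synergism. Points with fraction affected below 0.20 were flagged.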

[2] = molecular target: T1, Histone deacetylase 1/6 (Homo sapiens) (UniProt Q13547+Q9UBN7); test: Inhibition of HDAC1/HDAC6 in human Cal27CisR cells assessed as potentiation of 3.16 uM cisplatin-induced cytotoxicity by measuring combination index at 100 uM preincubated for 48 hrs followed by cisplatin treatment measured after 72 hrs by MTT assay; assay type: cell-based
Outline: (§2)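 Cal27CisR cells preincubated 48 h with the HDAC inhibitor, then exposed to cisplatin for 72 h. Viability read by MTT. Combination index calculated by the Chou–Talalay method: CI > 1 antagonism, CI = 1 additive, CI < 0.9 synergism. Points with fraction affected below 0.20 are flagged. Values are the mean of three experiments.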

CAL-27 [3] = test: Potentiation of 0.5 uM cisplatin-induced cytotoxicity against human CAL27 cells assessed as decrease in cell viability by measuring combination index at 300 uM preincubated for 48 hrs followed by cisplatin treatment measured after 72 hrs by MTT assay; assay type: functional; details: in the assay text read “at 300 nM” for “at 300 uM”; outline: as §1
CAL-27 [4] = test: Potentiation of 0.5 uM cisplatin-induced cytotoxicity against human CAL27 cells assessed as decrease in cell viability by measuring combination index at 100 uM preincubated for 48 hrs followed by cisplatin treatment measured after 72 hrs by MTT assay; assay type: functional; details: in the assay text read “at 100 nM” for “at 100 uM”; outline: as §1
Cal27CisR = test: Induction of apoptosis in human Cal27CisR cells at 1 uM for 48 hrs by propidium iodide dye-based flow cytometry; assay type: functional, cell-based
CAL-27 [5] = test: Potentiation of 0.316 uM cisplatin-induced cytotoxicity against human CAL27 cells assessed as decrease in cell viability by measuring combination index at 100 uM preincubated for 48 hrs followed by cisplatin treatment measured after 72 hrs by MTT assay; assay type: functional; details: in the assay text read “at 100 nM” for “at 100 uM”; outline: as §1
[6] = molecular target: T1, Histone deacetylase 1/6 (Homo sapiens); test: Inhibition of HDAC1/HDAC6 in human Cal27CisR cells assessed as potentiation of 1 uM cisplatin-induced cytotoxicity by measuring combination index at 400 nM preincubated for 48 hrs followed by cisplatin treatment measured after 72 hrs by MTT assay
[7] = molecular target: T1, Histone deacetylase 1/6 (Homo sapiens); test: Inhibition of HDAC1/HDAC6 in human Cal27CisR cells assessed as potentiation of 3.16 uM cisplatin-induced cytotoxicity by measuring combination index at 1000 nM preincubated for 48 hrs followed by cisplatin treatment measured after 72 hrs by MTT assay
CAL-27 [8] = test: Potentiation of cisplatin-induced apoptosis in human CAL27 cells at 1 uM preincubated for 48 hrs followed by cisplatin treatment for 6 hrs measured after 24 hrs by propidium iodide dye-based flow cytometry; assay type: functional, cell-based
CAL-27 [9] = test: Potentiation of 5 uM cisplatin-induced cytotoxicity against human CAL27 cells assessed as decrease in cell viability by measuring combination index at 1500 uM preincubated for 48 hrs followed by cisplatin treatment measured after 72 hrs by MTT assay; assay type: functional; details: in the assay text read “at 1500 nM” for “at 1500 uM”
Outline: (§3)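 HDAC inhibitor was added 48 h before cisplatin, then cells were exposed to cisplatin for 72 h and viability was read by MTT assay. Combination index was computed by the Chou–Talalay method: CI > 1 is antagonism, CI = 1 additive, CI < 0.9 synergism. Points with fraction affected below 0.20 were flagged.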

[10] = molecular target: T1, Histone deacetylase 1/6 (Homo sapiens); test: Inhibition of HDAC1/HDAC6 in human Cal27CisR cells assessed as potentiation of 3.16 uM cisplatin-induced cytotoxicity by measuring combination index at 900 nM preincubated for 48 hrs followed by cisplatin treatment measured after 72 hrs by MTT assay
CAL-27 [11] = test: Potentiation of 2 uM cisplatin-induced cytotoxicity against human CAL27 cells assessed as decrease in cell viability by measuring combination index at 1000 uM preincubated for 48 hrs followed by cisplatin treatment measured after 72 hrs by MTT assay; assay type: functional; details: in the assay text read “at 1000 nM” for “at 1000 uM”; outline: as §3
CAL-27 [12] = test: Potentiation of 0.316 uM cisplatin-induced cytotoxicity against human CAL27 cells assessed as decrease in cell viability by measuring combination index at 700 nM preincubated for 48 hrs followed by cisplatin treatment measured after 72 hrs by MTT assay
CAL-27 [13] = test: Potentiation of 5 uM cisplatin-induced cytotoxicity against human CAL27 cells assessed as decrease in cell viability by measuring combination index at 1000 uM preincubated for 48 hrs followed by cisplatin treatment measured after 72 hrs by MTT assay; assay type: functional; details: in the assay text read “at 1000 nM” for “at 1000 uM”; outline: as §3
CAL-27 [14] = test: Potentiation of 0.5 uM cisplatin-induced cytotoxicity against human CAL27 cells assessed as decrease in cell viability by measuring combination index at 2000 uM preincubated for 48 hrs followed by cisplatin treatment measured after 72 hrs by MTT assay; assay type: functional; outline: as §1
CAL-27 [15] = test: Potentiation of 0.316 uM cisplatin-induced cytotoxicity against human CAL27 cells assessed as decrease in cell viability by measuring combination index at 500 uM preincubated for 48 hrs followed by cisplatin treatment measured after 72 hrs by MTT assay; assay type: functional; details: in the assay text read “at 500 nM” for “at 500 uM”; outline: as §1
CAL-27 [16] = test: Potentiation of 0.316 uM cisplatin-induced cytotoxicity against human CAL27 cells assessed as decrease in cell viability by measuring combination index at 1000 uM preincubated for 48 hrs followed by cisplatin treatment measured after 72 hrs by MTT assay; assay type: functional; details: in the assay text read “at 1000 nM” for “at 1000 uM”; outline: as §1
[17] = molecular target: T1, Histone deacetylase 1/6 (Homo sapiens); test: Inhibition of HDAC1/HDAC6 in human Cal27CisR cells assessed as potentiation of 1 uM cisplatin-induced cytotoxicity by measuring combination index at 1000 uM preincubated for 48 hrs followed by cisplatin treatment measured after 72 hrs by MTT assay; assay type: cell-based; outline: as §2
CAL-27 [18] = test: Potentiation of 2 uM cisplatin-induced cytotoxicity against human CAL27 cells assessed as decrease in cell viability by measuring combination index at 1500 uM preincubated for 48 hrs followed by cisplatin treatment measured after 72 hrs by MTT assay; assay type: functional; details: in the assay text read “at 1500 nM” for “at 1500 uM”; outline: as §3
CAL-27 [19] = test: Potentiation of 2 uM cisplatin-induced cytotoxicity against human CAL27 cells assessed as decrease in cell viability by measuring combination index at 2000 uM preincubated for 48 hrs followed by cisplatin treatment measured after 72 hrs by MTT assay; assay type: functional; details: in the assay text read “at 2000 nM” for “at 2000 uM”; outline: as §3
[20] = molecular target: T1, Histone deacetylase 1/6 (Homo sapiens); test: Inhibition of HDAC1/HDAC6 in human Cal27CisR cells assessed as potentiation of 1 uM cisplatin-induced cytotoxicity by measuring combination index at 1500 uM preincubated for 48 hrs followed by cisplatin treatment measured after 72 hrs by MTT assay; assay type: cell-based; outline: as §2

T1 sequence (Q13547 whole entry, looked up): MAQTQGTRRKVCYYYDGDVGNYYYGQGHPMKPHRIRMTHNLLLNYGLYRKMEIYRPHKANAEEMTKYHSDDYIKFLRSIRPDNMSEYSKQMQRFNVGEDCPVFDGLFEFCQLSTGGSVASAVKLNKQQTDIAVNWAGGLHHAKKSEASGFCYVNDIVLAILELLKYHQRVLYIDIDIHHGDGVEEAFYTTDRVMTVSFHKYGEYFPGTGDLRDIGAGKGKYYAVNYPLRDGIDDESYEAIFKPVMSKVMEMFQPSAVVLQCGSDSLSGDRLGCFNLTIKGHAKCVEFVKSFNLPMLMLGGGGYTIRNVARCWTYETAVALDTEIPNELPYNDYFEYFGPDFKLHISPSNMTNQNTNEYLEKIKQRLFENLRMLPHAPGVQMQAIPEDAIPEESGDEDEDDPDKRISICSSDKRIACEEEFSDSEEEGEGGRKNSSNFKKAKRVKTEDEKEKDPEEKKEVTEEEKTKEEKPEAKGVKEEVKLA
T1 sequence (Q9UBN7 whole entry, looked up): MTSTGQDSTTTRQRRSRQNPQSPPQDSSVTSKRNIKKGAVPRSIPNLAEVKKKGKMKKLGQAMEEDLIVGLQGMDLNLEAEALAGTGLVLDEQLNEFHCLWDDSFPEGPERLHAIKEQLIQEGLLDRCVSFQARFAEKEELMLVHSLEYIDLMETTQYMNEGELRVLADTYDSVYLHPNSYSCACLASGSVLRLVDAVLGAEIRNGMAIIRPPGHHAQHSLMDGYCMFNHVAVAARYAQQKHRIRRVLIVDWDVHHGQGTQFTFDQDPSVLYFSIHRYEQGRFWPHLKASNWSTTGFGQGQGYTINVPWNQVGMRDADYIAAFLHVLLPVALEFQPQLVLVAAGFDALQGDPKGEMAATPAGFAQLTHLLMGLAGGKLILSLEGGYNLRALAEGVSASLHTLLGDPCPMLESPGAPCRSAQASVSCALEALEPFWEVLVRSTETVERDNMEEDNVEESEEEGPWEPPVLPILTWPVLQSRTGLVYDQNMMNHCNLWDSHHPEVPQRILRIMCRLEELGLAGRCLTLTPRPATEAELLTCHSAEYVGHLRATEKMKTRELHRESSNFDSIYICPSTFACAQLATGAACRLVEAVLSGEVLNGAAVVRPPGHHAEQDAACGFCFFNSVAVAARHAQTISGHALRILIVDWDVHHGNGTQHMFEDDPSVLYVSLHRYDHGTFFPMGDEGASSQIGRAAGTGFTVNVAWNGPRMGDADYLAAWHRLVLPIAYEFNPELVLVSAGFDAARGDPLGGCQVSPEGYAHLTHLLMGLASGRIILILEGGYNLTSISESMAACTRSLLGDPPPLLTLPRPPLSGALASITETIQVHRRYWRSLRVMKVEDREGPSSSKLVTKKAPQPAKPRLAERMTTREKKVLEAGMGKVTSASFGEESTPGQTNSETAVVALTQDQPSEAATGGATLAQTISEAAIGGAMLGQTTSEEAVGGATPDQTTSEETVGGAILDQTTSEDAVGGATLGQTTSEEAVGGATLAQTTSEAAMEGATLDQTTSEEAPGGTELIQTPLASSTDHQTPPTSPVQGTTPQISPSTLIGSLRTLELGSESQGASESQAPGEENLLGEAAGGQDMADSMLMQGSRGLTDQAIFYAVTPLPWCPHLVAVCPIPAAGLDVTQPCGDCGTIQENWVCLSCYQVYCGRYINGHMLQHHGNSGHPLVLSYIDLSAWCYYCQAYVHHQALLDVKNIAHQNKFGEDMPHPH

| Compound | CI (CAL-27 [1]) | CI [2] | CI (CAL-27 [3]) | CI (CAL-27 [4]) | Activity (Cal27CisR) | CI (CAL-27 [5]) | CI [6] | CI (CAL-27 [15]) | other results |
| --- | --- | --- | --- | --- | --- | --- | --- | --- | --- |
| COc1cc(NC(=O)NOCCCCCC(=O)NO)c2nccc(C)c2c1 | <0.2 | < 0.2 | <0.2 | <0.2 | inactive | <0.2 | < 0.2 |  |  |
| COc1cc(NC(=O)NOCCCCCC(=O)NO)c2ncccc2c1 |  |  |  |  |  |  |  | 0.86 | CI [7]: 0.63; Activity (CAL-27 [8]): Active; CI (CAL-27 [9]): 0.55; CI [10]: 0.79; CI (CAL-27 [11]): 0.41; CI (CAL-27 [12]): <0.2; CI (CAL-27 [13]): 0.4; CI (CAL-27 [14]): 0.86; CI (CAL-27 [16]): 0.77; CI [17]: 0.85; CI (CAL-27 [18]): 0.6; CI (CAL-27 [19]): 0.7; CI [20]: 1 |
| COc1cc(NC(=O)NOCCCCCC(=O)NO)c2nc(OC)cc(C)c2c1 | <0.2 | 0.89 | <0.2 | <0.2 | inactive | <0.2 | < 0.2 | 0.79 |  |
